Test results taken from ChEMBL document CHEMBL1134769, “Potent and selective nonpeptide inhibitors of caspases 3 and 7” (J Med Chem, 2001).
Activity calls are given as the source filed them. No cut-off for these calls is given here.

Columns and labels:
Caspase-8 = Caspase-8 (Homo sapiens, UniProt Q14790); experiment: Inhibitory activity against Caspase-8; settings: read-out: Ki app
Outline: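 Recombinant full-length human caspase 8, ~10 units/assay, in Na+MOPS pH 7.5 with 10% glycerol, 0.25 mM EDTA and 5 mM β-mercaptoethanol. Substrate 10 μM Ac-IETD-AMC. Fluorescence at 360/460 nm, 30 °C, 5% final DMSO. Compounds screened at a single dose (typically 5–50 μM), then full IC50 curves for actives.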

Caspase-7 = biological target: T1, Caspase-7 (Homo sapiens, UniProt P55210); experiment: Inhibitory activity against Caspase-7; settings: read-out: Ki app
T1 sequence (P55210 whole entry): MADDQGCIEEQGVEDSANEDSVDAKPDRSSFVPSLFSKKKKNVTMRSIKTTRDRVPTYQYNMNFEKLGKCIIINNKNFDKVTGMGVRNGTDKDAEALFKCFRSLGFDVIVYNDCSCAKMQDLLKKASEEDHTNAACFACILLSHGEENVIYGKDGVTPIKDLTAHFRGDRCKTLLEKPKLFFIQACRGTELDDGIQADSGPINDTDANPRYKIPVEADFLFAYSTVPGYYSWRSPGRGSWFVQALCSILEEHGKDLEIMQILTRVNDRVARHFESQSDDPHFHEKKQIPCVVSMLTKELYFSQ
Outline: (§1)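 Recombinant full-length human caspase 3 or 7, ~10 units/assay (1 unit = 1 pmol AMC/min). Substrate 10 μM Ac-DEVD-AMC. AMC fluorescence at 360/460 nm, 30 °C, with 5% final DMSO. Single-dose screen (typically 5–50 μM), then IC50 curves; repeated IC50s had CVs typically <30%.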

Caspase-2 = biological target: T2, Caspase-2 (Homo sapiens, UniProt P42575); experiment: Inhibitory activity against caspase-2; settings: read-out: Ki app
T2 sequence (P42575 whole entry): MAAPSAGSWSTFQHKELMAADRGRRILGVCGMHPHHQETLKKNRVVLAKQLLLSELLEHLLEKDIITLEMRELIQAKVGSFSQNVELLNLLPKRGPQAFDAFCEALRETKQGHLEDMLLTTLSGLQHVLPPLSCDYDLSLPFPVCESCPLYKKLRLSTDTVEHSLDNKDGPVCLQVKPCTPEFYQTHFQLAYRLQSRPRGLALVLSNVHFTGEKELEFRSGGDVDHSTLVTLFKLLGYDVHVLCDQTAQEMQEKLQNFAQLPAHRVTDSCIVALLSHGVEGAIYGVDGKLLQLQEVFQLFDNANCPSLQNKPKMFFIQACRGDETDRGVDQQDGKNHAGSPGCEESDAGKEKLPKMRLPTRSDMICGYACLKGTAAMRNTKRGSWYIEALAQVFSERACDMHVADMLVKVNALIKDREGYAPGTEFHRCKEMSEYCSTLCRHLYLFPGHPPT
Outline: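 Recombinant full-length human caspase 2 (~10 units/assay) in 50 mM sodium acetate pH 6.2 with 10% glycerol, 0.25 mM EDTA and 5 mM β-mercaptoethanol. Substrate 25 μM Ac-VDVAD-AMC. Fluorescence at 360/460 nm, 30 °C, final DMSO 5%. Compounds screened at a single dose (typically 5–50 μM), then full IC50 curves where activity was seen.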

C20/A4 [1] = experiment: In vitro inhibition of Chondrocyte cell line C20/A4 apoptosis at 10 uM of compound; type: functional, Homo sapiens
Outline: (§2)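 Immortalized human chondrocyte line C20/A4 seeded at 20 000 cells/well overnight, then exposed 24 h to 4 μg/mL camptothecin with or without compound. Floating and adherent cells combined and lysed 30 min at 4 °C, then clarified at 14000g. Mono- and oligonucleosome DNA fragments measured by cell death ELISA; result expressed as % inhibition of apoptosis.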

Caspase-3 = biological target: T3, Caspase-3 (Homo sapiens, UniProt P42574); experiment: Inhibitory activity against caspase-3; settings: read-out: Ki app; outline: as §1
T3 sequence (P42574 whole entry): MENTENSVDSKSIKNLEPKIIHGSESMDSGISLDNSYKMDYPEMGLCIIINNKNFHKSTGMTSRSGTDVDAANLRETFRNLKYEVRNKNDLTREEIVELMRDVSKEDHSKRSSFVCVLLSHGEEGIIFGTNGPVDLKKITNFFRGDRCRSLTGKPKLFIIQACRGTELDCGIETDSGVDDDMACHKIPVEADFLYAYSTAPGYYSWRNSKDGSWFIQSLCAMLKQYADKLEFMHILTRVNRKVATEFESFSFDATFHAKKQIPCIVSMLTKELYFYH

C20/A4 [2] = experiment: In vitro inhibition of Chondrocyte cell line C20/A4 apoptosis at 25 uM of compound; Not active; type: functional, cell-based; settings: Homo sapiens; outline: as §2
C20/A4 [3] = experiment: In vitro inhibition of Chondrocyte cell line C20/A4 apoptosis at 10 uM of compound; Not active; type: functional, cell-based; settings: Homo sapiens; outline: as §2

Caspase-8, sequence (Q14790 217-374 limits assumed): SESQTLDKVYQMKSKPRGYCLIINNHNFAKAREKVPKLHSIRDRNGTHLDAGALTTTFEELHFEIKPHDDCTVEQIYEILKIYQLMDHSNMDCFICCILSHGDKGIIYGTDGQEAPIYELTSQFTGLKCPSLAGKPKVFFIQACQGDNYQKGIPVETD
Caspase-8, sequence (Q14790 385-479 limits assumed): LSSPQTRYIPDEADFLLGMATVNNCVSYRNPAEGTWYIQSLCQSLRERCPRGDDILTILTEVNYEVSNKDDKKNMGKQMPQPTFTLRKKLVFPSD

Ki (Caspase-8) [µM] | Ki (Caspase-7) [µM] | Ki (Caspase-2) [µM] | Ki (Caspase-3) [µM] | Structure (SMILES) | Inhibition (C20/A4 [1]) [%] | NA (C20/A4 [2]) | NA (C20/A4 [3])
> 25 | 0.17 | > 25 | 0.06 | COC[C@@H]1CCCN1S(=O)(=O)c1ccc2c(c1)C(=O)C(=O)N2 | 44 |  | 
> 5 | 0.006 | 4 | 0.0012 | O=C1C(=O)N(Cc2ccccc2)c2ccc(S(=O)(=O)N3CCC[C@H]3COc3ccccc3)cc21 | 48 |  | 
> 50 | 10 | 11 | 12 | CN(CC1CCCN1S(=O)(=O)c1ccc2c(c1)C(=O)C(=O)N2)c1ccccc1 (centres undefined) |  | inactive | inactive
80 | 0.047 | 6.5 | 0.019 | O=C1Nc2ccc(S(=O)(=O)N3CCC[C@H]3CNc3ccccc3)cc2C1=O |  |  | 
49 | 0.047 | 4.9 | 0.015 | O=C1Nc2ccc(S(=O)(=O)N3CCC[C@H]3COc3ccccc3)cc2C1=O |  |  | 
